How the values were obtained:
Cricetinae gen. sp. [1] = experiment: Percent suppression of parasitaemia was measured in vivo against Visceral Leishmania donovani in hamsters at 13 mg/kg of dosage level.; type: functional, Cricetulus griseus
How it was run: (§1)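 Hamsters, six per group, infected intracardially with 1.0×10^7 L. donovani Khartoum amastigotes from donor hamster spleens. Dosed intramuscularly for 4 consecutive days starting day 3 post-infection and screened blind. On day 7 the animals were sacrificed and total parasite number per liver was counted. Result expressed as % suppression of parasitemia.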

[2] = Partition coefficient (logP); type: physicochemical; settings: octanol/water
Leishmania donovani [3] = experiment: In vitro inhibition of Leishmania donovani parasite; type: functional, organism-based
How it was run: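 L. donovani MHOM/SD/62/1S-CL2D axenic amastigote-like forms, seeded at 10^6 cells/mL in amastigote medium with or without drug (DMSO at most 1.25% v/v). Incubated 72 h at 37 °C, humid 5% CO2. A tetrazolium-type Cell Titer reagent was then added for a further 8–12 h and absorbance read at 490 nm. IC50 fitted by a four-parameter log dose-response equation.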

Cricetinae gen. sp. [4] = experiment: Percent suppression of parasitaemia was measured in vivo against Visceral Leishmania donovani in hamsters at 52 mg/kg of dosage level.; type: functional, Cricetulus griseus; how it was run: as §1
Cricetinae gen. sp. [5] = experiment: Percent suppression of parasitaemia was measured in vivo against Visceral Leishmania donovani in hamsters at 208 mg/kg of dosage level.; type: functional, Cricetulus griseus; how it was run: as §1
Leishmania donovani [6] = experiment: Compound was evaluated in vitro against Leishmania donovani parasite; type: functional, organism-based
How it was run: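 Axenic amastigote-like L. donovani (MHOM/SD/62/1S-CL2D), seeded at 10^6 cells/mL with or without drug, DMSO ≤1.25% (v/v), 72 h at 37 °C, 5% CO2. Tetrazolium-type dehydrogenase reagent added, further 8–12 h, absorbance at 490 nm; IC50 from four-parameter log dose-response fit.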

Cricetinae gen. sp. [7] = experiment: % suppression of parasitaemia was measured in vivo against Visceral Leishmania donovani in hamsters at 208 mg/kg of dosage level.; type: functional, Cricetulus griseus
Cricetinae gen. sp. [8] = experiment: % suppression of parasitaemia was measured in vivo against Visceral Leishmania donovani in hamsters at 52 mg/kg of dosage level.; type: functional, Cricetulus griseus

| Molecule | logP [2] | IC50 (Leishmania donovani [3]) | further results |
| --- | --- | --- | --- |
| O=S(=O)(c1cc(C(F)(F)F)ccc1F)N1CCCCCC1 | 4.03 | 108 µM | Suppression (Cricetinae gen. sp. [1]): 11%; Suppression (Cricetinae gen. sp. [4]): 13%; Suppression (Cricetinae gen. sp. [5]): 19% |
| NS(=O)(=O)c1cc(C(F)(F)F)ccc1Cl | 1.98 | > 450 µM | – |
| O=[N+]([O-])c1cc(C(F)(F)F)cc([N+](=O)[O-])c1Cl [CHLORALIN] | 3.43 | – | IC50 (Leishmania donovani [6]): 1.3 µM; Suppression (Cricetinae gen. sp. [7]): 32%; Suppression (Cricetinae gen. sp. [8]): 21% |
| O=S(=O)(c1cc(C(F)(F)F)ccc1F)N1CCN(c2ccccn2)CC1 | 2.91 | > 450 µM | – |
| O=S(=O)(c1cc(C(F)(F)F)ccc1Cl)N1CCCCC1 | 4.01 | 110 µM | – |
| MEGLUMINE ANTIMONATE | – | – | Suppression (Cricetinae gen. sp. [4]; Cricetulus griseus): 27%; Suppression (Cricetinae gen. sp. [5]; Cricetulus griseus): 73% |
| O=S(=O)(c1cc(C(F)(F)F)ccc1Cl)N1CCCCCC1 | 4.57 | 56 µM | – |
| CN1CCN(S(=O)(=O)c2cc(C(F)(F)F)ccc2F)CC1 | 2.61 | 199 µM | – |
| CCN(CC)CCNS(=O)(=O)c1cc(C(F)(F)F)ccc1F | 3.3 | > 450 µM | – |
| O=S(=O)(c1cc(C(F)(F)F)ccc1F)N1CCCCC1 | 3.47 | 418 µM | – |
| CNS(=O)(=O)c1cc(C(F)(F)F)ccc1Cl | 2.63 | > 450 µM | – |

The next lines start with results.

| logP [2] | IC50 (Leishmania donovani [3]) | Molecule | further results |
| --- | --- | --- | --- |
| 3.57 | 23 µM | O=S(=O)(c1cc(C(F)(F)F)ccc1N1CCCC1)N1CCCC1 | Suppression (Cricetinae gen. sp. [1]): 16%; Suppression (Cricetinae gen. sp. [4]): 29%; Suppression (Cricetinae gen. sp. [5]): 30% |
| 3.45 | 44 µM | O=S(=O)(c1cc(C(F)(F)F)ccc1Cl)N1CCN(c2ccccn2)CC1 | – |
| 3.16 | 321 µM | CN1CCN(S(=O)(=O)c2cc(C(F)(F)F)ccc2Cl)CC1 | – |
| 3.85 | > 450 µM | CCN(CC)CCNS(=O)(=O)c1cc(C(F)(F)F)ccc1Cl | – |
| 3.44 | 115 µM | O=S(=O)(c1cc(C(F)(F)F)ccc1Cl)N1CCCC1 | – |
| 2.08 | > 450 µM | CNS(=O)(=O)c1cc(C(F)(F)F)ccc1F | – |
| 1.68 | > 450 µM | NS(=O)(=O)c1cc(C(F)(F)F)ccc1F | – |
| 2.9 | > 450 µM | O=S(=O)(c1cc(C(F)(F)F)ccc1F)N1CCCC1 | – |
